The RNAGym collection of RNA variant scans (doi:10.1126/science.aae0568)
Variants at the floor of the assay were thinned out.

B1: tRNA (parent)
chain: GUUCCGUUGGCGUAAUGGUAACGCGUCUCCCUCCUAAGGAGAAGACUGCGGGUUCGAGUCCCGUACGGAACG

Variants of: B1
Assay: yeast fitness relative to wild type (ratio to wild type); higher = fitter; tRNA-Arg(CCU), competitive growth, 37 C, YPD
Outline: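 For this measurement, the tRNA-Arg(CCU) gene was varied by chemical synthesis at a 3% per-site mutation rate across 69 sites, and each variant was placed at the native genomic locus in Saccharomyces cerevisiae. The pooled strains went through a 24-hour competition in YPD at 37°C in six parallel replicates, with amplicons from start and end populations read by 100-nucleotide paired-end sequencing. Darwinian fitness relative to wild type followed from the change in each genotype's frequency. Genotypes needed ≥ 100 starting reads, and estimates < 0.5 were set to 0.5.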

Variant | yeast fitness
C31U A42U C62A | 0.615
C31U C34G G50A | ≤ 0.5
C31U G39A G44A C61U | ≤ 0.5
C31A C46U G67U | 0.684
C31U C34G C62U A70G | ≤ 0.5
C31G A40G | 0.719
C31G G51A G68C | 0.545
C31G G41A U47C G52C C60U C62G C66G | ≤ 0.5
C30U G51A C55A | 0.686
C30U G39C C60U | ≤ 0.5
C30U U54A G63A | 0.704
C30U U59A A69C | ≤ 0.5
C31A A45C C62U G63A U64G | ≤ 0.5
C31U C55G A70C | 0.535
C31G C34U | 0.626
C31G C33U A42U | 0.649
C31G C33G U47A | 0.581
C31A G51A G58C | 0.561
C31G G41A G52C A65U G67C | ≤ 0.5
C30U G39A C60G | 0.57
C31G A57U A69C A70G | ≤ 0.5
C31A A45U A70U | 0.789
C31U C60U U64C | 0.695
C31G C55G | 0.592

Variant | yeast fitness
C31G C55U | 0.683
C31U A69C | 1.04
C31U C55A | 0.749
C31A C49G | 0.64
C31U C46G G63A | 0.606
C31G A37C A70C | ≤ 0.5
C31U A42U A43U C60U A69U | 0.51
C31U A37U A69U | 0.677
C31G U32A C60G | ≤ 0.5
C31U C60U | 0.841
C31G G63A C66U | 0.64
C30U G58C | 0.822
C30U G58A | 0.919
C31A A43G A70U | 0.708
C31G G58C | 0.88
C31U G38C | 0.845
C31A A45U | 1.02
C31A U35A A36U U47C C66U | ≤ 0.5
C30U U53A | 0.672
C30U U53G | 0.618
C31A C34G A43C C61U | ≤ 0.5
C31G G38A C61A G63A A65G | ≤ 0.5
C31U C46A G58C A69U | 0.543
C31U G41C | 0.796

Variant | yeast fitness
C31U C34U G38A C46U | 0.524
C31A A36C | 0.558
C31A U59G | 0.771
C31A A40U A42G | 0.606
C31A C49G G56C A70U | ≤ 0.5
C31G C49U U54G | ≤ 0.5
C31G G68C | 0.684
C31G G68A | 0.802
C31U A37G G68C | ≤ 0.5
C31G A43U C46G C62U | ≤ 0.5
C30U G39C | 0.682
C31A G63C G67C | ≤ 0.5
C31A A43U G68U | 0.72
C31U A42C U47G G52C A57U | ≤ 0.5
C31A U47A | 0.673
C31G C66G | 0.587
C30U C61U G63A A65G | ≤ 0.5
C31G C34G C66A | 0.568
C30U U47A C66A | ≤ 0.5
C31G G44C | 0.931
C31G C34U A40C | 0.526
C31G U54A | 0.655
C31A A40U C46A A70C | 0.626
C31A U47C C61A | ≤ 0.5

Variant | yeast fitness
C31G G51A C55G G68C | 0.56
C30U U32G A37G G63A | ≤ 0.5
C31U A36C G41A | ≤ 0.5
C31U A65C | 0.926
C31G A69U | 0.752
C31G A69C | 0.907
C31A A42U | 0.909
C31G A40G A45C U53A | ≤ 0.5
C31U C33U C34G A40C A69C | ≤ 0.5
C31A A65C G67A | ≤ 0.5
C30U U35A C62A | ≤ 0.5
C31G G51A | 0.749
C31U C33U A40U A45G | 0.575
C30U G56A A69C | 0.566
C31A A42G G67A A69U | 0.625
C31U C46A A70C | 0.771
C31U A36C | 0.842
C31A C46U | 0.947
C31A A43G A65G | 0.702
C31A A43C A45C | ≤ 0.5
C31G A37U A42U A65C | ≤ 0.5
C31G A36U G39A C62U | ≤ 0.5
C31G G67C A69U | ≤ 0.5
C30U C61U | 0.826

Variant | yeast fitness
C31A A57G | 0.777
C31A A57C | 0.544
C31U C46U C49U | 0.905
C30U U47A | 0.695
C30U U47G | 0.588
C31U C62G G68C | 0.507
C30U G50C | 0.69
C31G A57U A69G | 0.774
C31G G51A A57G G68C | ≤ 0.5
C30U G41A A69C | ≤ 0.5
C31G A37G G38C A43G G58C | ≤ 0.5
C31A U35A C55G G58C | ≤ 0.5
C31A A37G A65U | 0.629
C31A G44A A57G A65C A70U | ≤ 0.5
C31G C49G | 0.753
C31G G44C A69C A70C | 0.528
C30U G68C | 0.813
C31G A70C | 0.689
C31G A70U | 0.938
C30U U32A A57U | 0.692
C31G G41A A65C | ≤ 0.5
C31G A36U G48A A57C | ≤ 0.5
C31U G38C G51C C55U | ≤ 0.5
C31A G44A C55G A70G | ≤ 0.5

Variant | yeast fitness
C31A G39A U47A G68C | ≤ 0.5
C31A A42G A57U U59A | ≤ 0.5
C31G A42U A43C | 1.15
C31A C33U G41A C62A | ≤ 0.5
C31U G41C A43C | 0.722
C31A C33G A45G G48A | ≤ 0.5
C31G C33U U59G C66U G68A | 0.543
C31A C62A | 0.6
C31U C49U A69U | 0.889
C31U A37U C66U | 0.542
C30U G44A C46A | 0.637
C30U G44A G48C A70G | ≤ 0.5
C30U U32A A36U A37U | ≤ 0.5
C31G A40G C49U G50C | ≤ 0.5
C31A U32C C46U | ≤ 0.5
C31U C55U C61A G67A | ≤ 0.5
C31A U53A A65U | ≤ 0.5
C30U G50A C61G | ≤ 0.5
C31U G41A A69U | 0.808
C31U C46A A65U A69U | 0.58
C31G U47G | 0.667
C31G U47C | 0.952
C31G A65G | 0.867
C31G A65C | 0.691

Variant | yeast fitness
C31G A36C G68A A70C | ≤ 0.5
C31G A40G C49U G50C A70C | ≤ 0.5
C31A A40G A43G G52C U59G | ≤ 0.5
C31U G39C G58A | 0.552
C30U G51C C61A | 0.635
C31U C33A G50A G68U | 0.596
C31A C34U C61G | 0.609
C31G A43C | 0.932
C31G A43G | 0.982
C31A A42G A43U G56C | ≤ 0.5
C31A A40G A43C G44A | ≤ 0.5
C31U A37G U47C G63A | ≤ 0.5
C31U A42C U54A | ≤ 0.5
C31G A36U U53C C61A G68A | ≤ 0.5
C30U G48A G67A | ≤ 0.5
C31U C46G | 0.972
C31U C46A | 1.01
C31A A37U C49A | 0.745
C31U C66A | 0.774
C30U G50C C61G | ≤ 0.5
C31U A36C U53C | 0.569
C31U G38C G63A G68C A69G | 0.673
C30U U54A | 0.561
